From ChEMBL document CHEMBL5303300, “EUbOPEN Chemogenomics Library - Multiplex” (2023)
Where “and” joins values, the source holds several entries; their conditions need not be identical. Identical values can stand only once. *1 amine or outer side, *2 acyl side, *3 side chain or, on linkers, in order; H or OH if unused. Where a SMILES comes first, the peptide text is derived from it. Bridges are numbered along the chain shown (N, C = ends). Roman numbers before positions name the chains, in order. [ ]: non-standard residue; d: D form. Hexamethylenediamine = C(CCCN[*:2])CCN[*:1]; Dip = N[C@H](C(=O)O)C(c1ccccc1)c1ccccc1; Chg = N[C@H](C(=O)O)C1CCCCC1; NMeA = CN[C@@H](C)C(=O)O

Columns and labels:
Assay type in all cases: toxicity, cell-based
[1] = system: Fibroblast; assay: Multiplex assay against human fibroblast; details: number of replicates 2
Method in brief: (§1)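 Per cents of healthy-nucleus cells form the tubulin, mitochondrial-mass and membrane-permeability phenotype values. Live cells were stained at seeding with Hoechst33342, BioTracker Green Microtubule Cytoskeleton Dye, MitoTracker Red and Annexin V Alexa Fluor 680. After compound addition they were imaged on a CQ1 microscope at 37°C and 5% CO2, and CellPathfinder machine-learning gating split them into Hoechst high-intensity objects or normal cells, normal cells into healthy, pyknosed or fragmented nuclei, and pyknosed cells into mitotic or apoptotic.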

[2] = system: HEK-293T; assay: Multiplex assay against HEK293T; details: human, number of replicates 2; method in brief: as §1
[3] = system: U2OS; assay: Multiplex assay against U2OS; details: human, number of replicates 2; method in brief: as §1
[4] = 12 h, 1 µM, compound concentration 1 uM
[5] = 12 h, 10 µM, compound concentration 10 uM
[6] = 24 h, 1 µM, compound concentration 1 uM
[7] = 24 h, 10 µM, compound concentration 10 uM
[8] = 48 h, 1 µM, compound concentration 1 uM
[9] = 48 h, 10 µM, compound concentration 10 uM

## CN[C@@H](C)C(=O)N[C@H](C(=O)N1CCC[C@H]1C(=O)N[C@H](C(=O)NCCCCCCNC(=O)[C@@H](NC(=O)[C@@H]1CCCN1C(=O)[C@@H](NC(=O)[C@H](C)NC)C1CCCCC1)C(c1ccccc1)c1ccccc1)C(c1ccccc1)c1ccccc1)C1CCCCC1 (I: H-[NMeA][Chg]P[Dip] / II: H-[NMeA][Chg]P[Dip]; linker I:C-II:C via Hexamethylenediamine)
[1]; [4]
  Population Apoptotic (%): 29% and 33%
  Population Fragmented Nuclei (%): 14% and 9%
  Population Healthy Nuclei (%): 64% and 70%
  Population Hoechst High Intensity Objects (%): 0%
  Population Membrane Permeable-Phenotype (%): 5% and 3%
  Population Mitochondria Different-Phenotype (%): 0% and 3%
  Population Mitotic Cells (%): 70% and 66%
  Population Normal (%): 100%
  Population Pyknosed Nuclei (%): 21% and 20%
  Population Tubulin-Different-Phenotype (%): 18% and 9%
  Total Cell Count: 205 and 174
[1]; [5]
  Population Apoptotic (%): 43% and 60%
  Population Fragmented Nuclei (%): 15% and 11%
  Population Healthy Nuclei (%): 55%
  Population Hoechst High Intensity Objects (%): 0%
  Population Membrane Permeable-Phenotype (%): 4% and 3%
  Population Mitochondria Different-Phenotype (%): 6% and 15%
  Population Mitotic Cells (%): 56% and 39%
  Population Normal (%): 100% and 99%
  Population Pyknosed Nuclei (%): 29% and 33%
  Population Tubulin-Different-Phenotype (%): 59% and 55%
  Total Cell Count: 210 and 251
[1]; [6]
  Population Apoptotic (%): 43% and 45%
  Population Fragmented Nuclei (%): 9% and 10%
  Population Healthy Nuclei (%): 68% and 66%
  Population Hoechst High Intensity Objects (%): 0%
  Population Membrane Permeable-Phenotype (%): 5% and 4%
  Population Mitochondria Different-Phenotype (%): 4% and 2%
  Population Mitotic Cells (%): 56% and 55%
  Population Normal (%): 100% and 99%
  Population Pyknosed Nuclei (%): 21% and 22%
  Population Tubulin-Different-Phenotype (%): 24% and 16%
  Total Cell Count: 203 and 176
[1]; [7]
  Population Apoptotic (%): 72% and 60%
  Population Fragmented Nuclei (%): 22% and 20%
  Population Healthy Nuclei (%): 48% and 60%
  Population Hoechst High Intensity Objects (%): 0%
  Population Membrane Permeable-Phenotype (%): 9% and 11%
  Population Mitochondria Different-Phenotype (%): 36% and 23%
  Population Mitotic Cells (%): 27% and 39%
  Population Normal (%): 100%
  Population Pyknosed Nuclei (%): 29% and 19%
  Population Tubulin-Different-Phenotype (%): 63% and 71%
  Total Cell Count: 249 and 210
[1]; [8]
  Population Apoptotic (%): 52% and 53%
  Population Fragmented Nuclei (%): 16% and 12%
  Population Healthy Nuclei (%): 65% and 73%
  Population Hoechst High Intensity Objects (%): 0%
  Population Membrane Permeable-Phenotype (%): 3% and 5%
  Population Mitochondria Different-Phenotype (%): 3% and 2%
  Population Mitotic Cells (%): 47% and 46%
  Population Normal (%): 100%
  Population Pyknosed Nuclei (%): 17% and 14%
  Population Tubulin-Different-Phenotype (%): 23% and 13%
  Total Cell Count: 206 and 194
[1]; [9]
  Population Apoptotic (%): 83% and 76%
  Population Fragmented Nuclei (%): 35% and 30%
  Population Healthy Nuclei (%): 57%
  Population Hoechst High Intensity Objects (%): 0%
  Population Membrane Permeable-Phenotype (%): 8% and 3%
  Population Mitochondria Different-Phenotype (%): 12% and 20%
  Population Mitotic Cells (%): 16% and 23%
  Population Normal (%): 100% and 99%
  Population Pyknosed Nuclei (%): 6% and 12%
  Population Tubulin-Different-Phenotype (%): 79% and 67%
  Total Cell Count: 258 and 314
[2]; [4]
  Population Apoptotic (%): 45% and 56%
  Population Fragmented Nuclei (%): 3% and 1%
  Population Healthy Nuclei (%): 85%
  Population Hoechst High Intensity Objects (%): 7% and 5%
  Population Membrane Permeable-Phenotype (%): 2%
  Population Mitochondria Different-Phenotype (%): 27% and 23%
  Population Mitotic Cells (%): 54% and 43%
  Population Normal (%): 92% and 94%
  Population Pyknosed Nuclei (%): 10% and 13%
  Population Tubulin-Different-Phenotype (%): 59% and 58%
  Total Cell Count: 599 and 505
[2]; [5]
  Population Apoptotic (%): 83% and 76%
  Population Fragmented Nuclei (%): 4% and 2%
  Population Healthy Nuclei (%): 75% and 79%
  Population Hoechst High Intensity Objects (%): 12% and 5%
  Population Membrane Permeable-Phenotype (%): 3% and 0%
  Population Mitochondria Different-Phenotype (%): 76%
  Population Mitotic Cells (%): 16% and 23%
  Population Normal (%): 87% and 94%
  Population Pyknosed Nuclei (%): 20% and 17%
  Population Tubulin-Different-Phenotype (%): 96% and 98%
  Total Cell Count: 501 and 525
[2]; [6]
  Population Apoptotic (%): 43% and 54%
  Population Fragmented Nuclei (%): 5% and 3%
  Population Healthy Nuclei (%): 87%
  Population Hoechst High Intensity Objects (%): 6% and 7%
  Population Membrane Permeable-Phenotype (%): 2% and 1%
  Population Mitochondria Different-Phenotype (%): 16% and 20%
  Population Mitotic Cells (%): 56% and 45%
  Population Normal (%): 93%
  Population Pyknosed Nuclei (%): 7% and 8%
  Population Tubulin-Different-Phenotype (%): 40% and 44%
  Total Cell Count: 944 and 671
[2]; [7]
  Population Apoptotic (%): 79% and 67%
  Population Fragmented Nuclei (%): 7% and 4%
  Population Healthy Nuclei (%): 66% and 80%
  Population Hoechst High Intensity Objects (%): 12% and 7%
  Population Membrane Permeable-Phenotype (%): 1% and 0%
  Population Mitochondria Different-Phenotype (%): 85% and 82%
  Population Mitotic Cells (%): 20% and 32%
  Population Normal (%): 87% and 92%
  Population Pyknosed Nuclei (%): 26% and 15%
  Population Tubulin-Different-Phenotype (%): 92% and 95%
  Total Cell Count: 463 and 559
[2]; [8]
  Population Apoptotic (%): 19% and 25%
  Population Fragmented Nuclei (%): 9% and 7%
  Population Healthy Nuclei (%): 86% and 87%
  Population Hoechst High Intensity Objects (%): 6% and 8%
  Population Membrane Permeable-Phenotype (%): 3% and 0%
  Population Mitochondria Different-Phenotype (%): 2% and 5%
  Population Mitotic Cells (%): 80% and 74%
  Population Normal (%): 93% and 91%
  Population Pyknosed Nuclei (%): 3% and 5%
  Population Tubulin-Different-Phenotype (%): 18% and 25%
  Total Cell Count: 2232 and 1305
[2]; [9]
  Population Apoptotic (%): 80% and 75%
  Population Fragmented Nuclei (%): 9% and 7%
  Population Healthy Nuclei (%): 72% and 74%
  Population Hoechst High Intensity Objects (%): 9% and 10%
  Population Membrane Permeable-Phenotype (%): 4% and 2%
  Population Mitochondria Different-Phenotype (%): 53% and 56%
  Population Mitotic Cells (%): 19% and 24%
  Population Normal (%): 90% and 89%
  Population Pyknosed Nuclei (%): 18% and 17%
  Population Tubulin-Different-Phenotype (%): 82% and 84%
  Total Cell Count: 653 and 709
[3]; [4]
  Population Apoptotic (%): 75% and 38%
  Population Healthy Nuclei (%): 41% and 84%
  Population Hoechst High Intensity Objects (%): 0%
  Population Membrane Permeable-Phenotype (%): 0%
  Population Mitochondria Different-Phenotype (%): 0%
  Population Mitotic Cells (%): 25% and 61%
  Population Normal (%): 100%
  Population Pyknosed Nuclei (%): 7% and 12%
  Population Tubulin-Different-Phenotype (%): 36% and 78%
  Total Cell Count: 53 and 104
[3]; [5]
  Population Apoptotic (%): 90% and 91%
  Population Healthy Nuclei (%): 62% and 56%
  Population Hoechst High Intensity Objects (%): 1% and 0%
  Population Membrane Permeable-Phenotype (%): 10% and 0%
  Population Mitochondria Different-Phenotype (%): 20% and 19%
  Population Mitotic Cells (%): 9% and 8%
  Population Normal (%): 98% and 100%
  Population Pyknosed Nuclei (%): 31% and 21%
  Population Tubulin-Different-Phenotype (%): 57% and 22%
[3]; [6]
  Population Apoptotic (%): 62% and 52%
  Population Healthy Nuclei (%): 47% and 89%
  Population Hoechst High Intensity Objects (%): 0%
  Population Membrane Permeable-Phenotype (%): 9% and 0%
  Population Mitochondria Different-Phenotype (%): 0%
  Population Mitotic Cells (%): 37% and 47%
  Population Normal (%): 100%
  Population Pyknosed Nuclei (%): 12% and 9%
  Total Cell Count: 65 and 175
[3]; [7]
  Population Apoptotic (%): 77% and 80%
  Population Fragmented Nuclei (%): 9%
  Population Healthy Nuclei (%): 54% and 58%
  Population Hoechst High Intensity Objects (%): 0%
  Population Membrane Permeable-Phenotype (%): 11% and 8%
  Population Mitotic Cells (%): 22% and 19%
  Population Normal (%): 100% and 99%
  Population Pyknosed Nuclei (%): 35% and 32%
  Population Tubulin-Different-Phenotype (%): 23% and 47%
[3]; [8]
  Population Apoptotic (%): 78% and 74%
  Population Healthy Nuclei (%): 45% and 79%
  Population Hoechst High Intensity Objects (%): 0%
  Population Membrane Permeable-Phenotype (%): 9% and 2%
  Population Mitochondria Different-Phenotype (%): 4% and 0%
  Population Mitotic Cells (%): 21% and 25%
  Population Normal (%): 100%
  Population Pyknosed Nuclei (%): 20% and 12%
  Population Tubulin-Different-Phenotype (%): 33% and 81%
[3]; [9]
  Population Apoptotic (%): 94% and 76%
  Population Fragmented Nuclei (%): 7% and 14%
  Population Healthy Nuclei (%): 63% and 52%
  Population Hoechst High Intensity Objects (%): 0%
  Population Membrane Permeable-Phenotype (%): 9% and 10%
  Population Mitochondria Different-Phenotype (%): 7% and 8%
  Population Normal (%): 99% and 100%
  Population Pyknosed Nuclei (%): 28% and 33%
  Population Tubulin-Different-Phenotype (%): 50% and 34%
